Measurements reported in ChEMBL document CHEMBL3603777, “Carbon nanotubes supported tyrosinase in the synthesis of lipophilic hydroxytyrosol and dihydrocaffeoyl catechols with antiviral activity against DNA and RNA viruses” (Bioorg Med Chem, 2015).
Values after ≈ are worked out from the molar mass of the structure shown. Active and inactive are the calls of the source. The calls are words filed in the database; no cut-off is given here.

Key:
[1] = tested on: Human poliovirus 1 strain Sabin; assay: Antiviral activity against Poliovirus type 1 Sabin VR-1562 infected in African green monkey Vero cells assessed as inhibition of virus-induced plaque formation/cytopathogenicity; assay type: functional; conditions: Enterovirus C, VR-1562, Vero; read-out: ID50 (the source's name)
Outline: (§1)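 Cell monolayers infected at MOI 0.1 and treated with compound at 25 to 200 μg/mL. Compounds dissolved in DMSO, diluted in maintenance medium (DMEM, 2% heat-inactivated FCS), final DMSO at most 0.01%. Acyclovir is the reference. ID50 is the concentration giving 50% reduction of plaque formation or virus-induced cytopathogenicity, from dose–response curves by linear regression. Values are the mean of three separate assays.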

Coxsackievirus B3 = assay: Antiviral activity against Coxsackie type B3 virus VR-1034 infected in African green monkey Vero cells assessed as inhibition of virus-induced plaque formation/cytopathogenicity; assay type: functional; conditions: Enterovirus B, VR-1034, Vero; read-out: ID50 (the source's name); outline: as §1
Echovirus E9 = assay: Antiviral activity against Human echovirus type 9 VR-1050 infected in African green monkey Vero cells assessed as inhibition of virus-induced plaque formation/cytopathogenicity; assay type: functional; conditions: Enterovirus B, VR-1050, Vero; read-out: ID50 (the source's name); outline: as §1
Human alphaherpesvirus 1 [2] = assay: Antiviral activity against Herpes simplex type 1 VR-260 infected in African green monkey Vero cells assessed as inhibition of virus-induced plaque formation/cytopathogenicity; assay type: functional; conditions: Human alphaherpesvirus 1, VR-260, Vero; read-out: ID50 (the source's name); outline: as §1
Human alphaherpesvirus 2 = assay: Antiviral activity against Herpes simplex type 2 VR-734 infected in African green monkey Vero cells assessed as inhibition of virus-induced plaque formation/cytopathogenicity; assay type: functional; conditions: Human alphaherpesvirus 2, VR-734, Vero; read-out: ID50 (the source's name); outline: as §1
Human adenovirus 2 = assay: Antiviral activity against Adenovirus type 2 VR-1080 infected in human Hep2 cells assessed as inhibition of virus-induced plaque formation/cytopathogenicity; assay type: functional; conditions: Human mastadenovirus C, VR-1080, HEp-2; read-out: ID50 (the source's name); outline: as §1
Human adenovirus 5 = assay: Antiviral activity against Adenovirus type 5 VR-1523 infected in human Hep2 cells assessed as inhibition of virus-induced plaque formation/cytopathogenicity; assay type: functional; conditions: Human mastadenovirus C, VR-1523, HEp-2; read-out: ID50 (the source's name); outline: as §1
Cytomegalovirus = assay: Antiviral activity against Cytomegalovirus VR-538 infected in human HFF1 cells assessed as inhibition of virus-induced plaque formation/cytopathogenicity; assay type: functional; conditions: Human betaherpesvirus 5, VR-538, HFF-1; read-out: ID50 (the source's name); outline: as §1
[3] = Cytotoxicity against African green monkey Vero cells after 24 hrs by MTT assay; assay type: cell-based; conditions: chlorocebus sabaeus
[4] = Cytotoxicity against human Hep2 cells after 24 hrs by MTT assay; assay type: cell-based, HEp-2
[5] = Cytotoxicity against human HFF1 cells after 24 hrs by MTT assay; assay type: cell-based, HFF-1
Human alphaherpesvirus 1 [6] = assay: Antiviral activity against Herpes simplex type 1 VR-260 infected in African green monkey Vero cells assessed as inhibition of virus replication at 5 times ID50 treated 1 hr after virus adsorption period measured after 12 hrs by plaque assay; assay type: functional, organism-based
Outline: (§2)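 Confluent Vero monolayers infected with HSV-1 at MOI 0.1, 2 h adsorption at 4 °C for synchronous replication. Inoculum then removed and fresh medium with or without compound added at various times after adsorption. Incubation at 37 °C for 12 h, cultures frozen, virus yield titrated by plaque assay. Mean ± SEM of three separate assays.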

Human alphaherpesvirus 1 [7] = assay: Antiviral activity against Herpes simplex type 1 VR-260 infected in African green monkey Vero cells assessed as inhibition of virus replication at 5 times ID50 treated 2 hrs after virus adsorption period measured after 12 hrs by plaque assay; assay type: functional, organism-based; outline: as §2
Human alphaherpesvirus 1 [8] = assay: Antiviral activity against Herpes simplex type 1 VR-260 infected in African green monkey Vero cells assessed as reduction of virus yield at 5 times ID50 treated 2 hrs after virus adsorption period measured after 12 hrs by plaque assay; assay type: functional, organism-based; outline: as §2
Human alphaherpesvirus 1 [9] = assay: Inhibition of Herpes simplex type 1 VR-260 adsorption in African green monkey Vero cells assessed as cell-associated viral activity at 5 times ID50 after 120 mins by plaque assay; assay type: functional, organism-based
Outline: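 Infective center assay. HSV-1 (10⁶ PFU/mL) preincubated 60 min at 37 °C with compound, chilled to 4 °C, then added to a Vero suspension (10⁶ cells/mL) precooled ≥1 h at 4 °C. Adsorption for 120 min at 4 °C. Cells washed three times with cold DMEM, serially diluted and plaque assayed for cell-associated virus.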

Human alphaherpesvirus 1 [10] = assay: Antiviral activity against Herpes simplex type 1 VR-260 infected in African green monkey Vero cells assessed as virucidal activity at 5 times ID50 after 1 hr by plaque assay; assay type: functional, organism-based
Outline: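 HSV-1 suspension (10⁶ PFU/mL) mixed 1:1 by volume with DMEM containing compound at 5× ID50, held 1 h at 37 °C. Residual infectivity measured by plaque assay on Vero cells after diluting below the inhibitory concentration.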

Human alphaherpesvirus 1 [11] = assay: Antiviral activity against Herpes simplex type 1 VR-260 infected in African green monkey Vero cells assessed as protection of host cells from viral infection […] by plaque assay; assay type: functional, organism-based

| SMILES | IC50 [1] [µg/mL] | IC50 (Coxsackievirus B3) [µg/mL] | IC50 (Echovirus E9) [µg/mL] | IC50 (Human alphaherpesvirus 1 [2]) [µg/mL] | IC50 (Human alphaherpesvirus 2) [µg/mL] | IC50 (Human adenovirus 2) [µg/mL] | IC50 (Human adenovirus 5) [µg/mL] | IC50 (Cytomegalovirus) [µg/mL] | CC50 at 24 h [3] [µg/mL] | CC50 at 24 h [4] [µg/mL] | CC50 at 24 h [5] [µg/mL] | Activity (Human alphaherpesvirus 1 [6]) | Activity (Human alphaherpesvirus 1 [7]) | Activity (Human alphaherpesvirus 1 [8]) | inhibition (Human alphaherpesvirus 1 [9]) | Activity (Human alphaherpesvirus 1 [10]) | Activity (Human alphaherpesvirus 1 [11]) |
| --- | --- | --- | --- | --- | --- | --- | --- | --- | --- | --- | --- | --- | --- | --- | --- | --- | --- |
| CCC(=O)OCCc1ccc(O)c(O)c1 | > 40 | > 40 | > 40 | 20 (≈ 95.1 µM) | 40 (≈ 190 µM) | > 40 | > 40 | > 40 | 40 (≈ 190 µM) | 40 (≈ 190 µM) | 40 (≈ 190 µM) | – | – | – | – | – | – |
| CCCOC(=O)CCc1ccc(O)c(O)c1 | > 200 | > 200 | > 200 | > 200 | – | > 200 | > 200 | – | > 200 | > 200 | – | – | – | – | – | – | – |
| O=C(O)CCc1ccc(O)c(O)c1 [DIHYDROCAFFEIC ACID] | > 200 | > 200 | > 200 | > 200 | – | > 200 | > 200 | > 200 | > 200 | > 200 | > 200 | – | – | – | – | – | – |
| CCOC(=O)CCc1ccc(O)c(O)c1 | > 75 | 20 (≈ 95.1 µM) | > 75 | 15 (≈ 71.4 µM) | 60 (≈ 285 µM) | > 40 | > 40 | 40 (≈ 190 µM) | 75 (≈ 357 µM) | 40 (≈ 190 µM) | 40 (≈ 190 µM) | Active | inactive | Active | inactive | inactive | inactive |
| CCCC(=O)OCCc1ccc(O)c(O)c1 [HYDROXYTYROSOL BUTANOATE] | > 100 | > 100 | > 100 | > 100 | 100 (≈ 446 µM) | > 100 | > 100 | > 100 | 100 (≈ 446 µM) | 100 (≈ 446 µM) | 100 (≈ 446 µM) | – | – | – | – | – | – |
| CCCCC(=O)OCCc1ccc(O)c(O)c1 | > 25 | > 25 | > 25 | 25 (≈ 105 µM) | – | > 25 | > 25 | > 25 | 25 (≈ 105 µM) | 25 (≈ 105 µM) | 25 (≈ 105 µM) | – | – | – | – | – | – |
| COC(=O)CCc1ccc(O)c(O)c1 | > 100 | > 100 | > 100 | > 100 | > 100 | > 100 | > 100 | 100 (≈ 510 µM) | 100 (≈ 510 µM) | 100 (≈ 510 µM) | 100 (≈ 510 µM) | – | – | – | – | – | – |
| CCCCOC(=O)CCc1ccc(O)c(O)c1 | > 200 | 100 (≈ 420 µM) | > 200 | > 200 | > 200 | > 200 | > 200 | 25 (≈ 105 µM) | 200 (≈ 839 µM) | 200 (≈ 839 µM) | 100 (≈ 420 µM) | – | – | – | – | – | – |
| CC(=O)OCCc1ccc(O)c(O)c1 | > 100 | 50 (≈ 255 µM) | > 100 | 20 (≈ 102 µM) | 40 (≈ 204 µM) | > 50 | > 50 | > 50 | 100 (≈ 510 µM) | 50 (≈ 255 µM) | 50 (≈ 255 µM) | – | – | – | – | – | – |
